Insulin prom inh – TRM-6 insulin promoter activity inhibition. TRM-6 cells (human fetal islet line), insulin promoter-eGFP reporter, imaging; reporter expression induced with tamoxifen. inhibition, % at 2 µM. 130,000 tested, 0.9% active;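 active = inhibition above the mean plus 3 SD, with well images judged a real hit on visual review, cut at about 60% in these data, passing the limit was not always enough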
NPY-Y1 antag – NPY-Y1 (human) receptor antagonism; inhibition, % at 3.6 µM; 200,000 tested, 1% active; HEK293-CNG Y1 cells, membrane potential fluorescence; NPY at EC95, then isoproterenol;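 active = inhibition above the campaign mean inhibition of all tested compounds plus 3 SD, cut at about 20% in these data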;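 note: 0% = DMSO wells given NPY plus isoproterenol and 100% = isoproterenol alone without NPY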
Target sequence (P25929 whole entry, looked up): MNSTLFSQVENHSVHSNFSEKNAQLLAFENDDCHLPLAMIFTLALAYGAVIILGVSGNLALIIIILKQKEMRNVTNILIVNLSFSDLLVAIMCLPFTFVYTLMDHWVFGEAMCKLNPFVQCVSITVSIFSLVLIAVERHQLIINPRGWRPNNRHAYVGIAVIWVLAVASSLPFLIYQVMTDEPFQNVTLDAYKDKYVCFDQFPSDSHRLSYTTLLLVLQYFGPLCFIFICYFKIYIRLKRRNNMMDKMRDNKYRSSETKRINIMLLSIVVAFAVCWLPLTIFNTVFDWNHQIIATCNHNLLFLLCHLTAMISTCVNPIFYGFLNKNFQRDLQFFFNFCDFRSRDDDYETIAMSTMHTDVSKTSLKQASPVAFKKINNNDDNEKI
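Material: Y1- and CNG-channel-expressing HEK293 cells / Probe or stimulus: NPY 25 nM then isoproterenol 1 µM plus Ro 20-1724 25 µM / Doses: 3.6 µM single dose, DMSO 0.4% / Schedule: compound incubation 1 h at room temperature, readout 45 min post-stimulation / Signal: membrane potential fluorescence / Benchmarks: isoproterenol-only wells as full block versus NPY-plus-isoproterenol wells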
NPY-Y2 PAM-ag – potentiates or activates human NPY-Y2 receptor; 220,000 tested, 0.45% active; cells expressing NPY-Y2, potentiator/agonist read-out; P49146; activation, % at 3.6 µM; in the data active = activation above about 27%;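 note: cells stimulated with NPY near EC25 plus isoproterenol at EC100; 0% = vehicle plus submaximal agonist and 100% = vehicle plus saturating agonist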
NPY Y2 blocker – NPY-Y2 (human) receptor antagonism. P49146. NPY-Y2 expressing cells, antagonist mode. inhibition, % at 2.7 µM. 140,000 tested, 0.99% active; in the data active = inhibition above about 17%;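 note: 0% = vehicle with agonist challenge and 100% = reference antagonist with challenge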
NPY1 pot ag – human NPY-Y1 potentiation or agonism, primary screen. AID 1304. P25929. NPY-Y1 expressing cells, potentiator/agonist activation. 220,000 tested, 0.37% active. activation, % at 3.6 µM; in the data active = activation above about 33%, passing the limit was not always enough;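 note: cells stimulated with NPY at EC10 then isoproterenol at EC100; 0% = low agonist plus stimulus and 100% = saturating agonist plus stimulus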
RAM inhibit – blocks the yeast RAM network; 190,000 tested, 1.8% active; inhibition, % at 50 µM; S. cerevisiae dse1pr::URA3 reporter, 5-FOA growth OD615, 2 d; analog-sensitive cbk1-as2 kinase mutant strain;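 active = inhibition above a set limit, 3 SD over mean compound inhibition, cut at about 8.4% in these data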;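 note: 0% = DMSO-only wells with no growth and 100% = 10 µM 1-NA-PP1 full growth; inhibition rescues growth on 5-FOA so higher OD means more RAM inhibition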
Starred values were filed as active, the others as inactive; i = inactive; . = no result given. Only some compounds are listed: those with a hit (about 3.8% of all), similar ones and a draw of the others.

SMILES	Insulin prom inh	NPY-Y1 antag	NPY-Y2 PAM-ag	NPY Y2 blocker	NPY1 pot ag	RAM inhibit
CC(C)N1CC(C(=O)Nc2nc3ccccc3s2)CC1=O (centres undefined)	75*	-2	2	1	-1	-1
COCCCn1c(SCc2nc3ccccc3c(=O)[nH]2)nc2ccccc2c1=O	4	1	-12	5	18	9.5*
Cn1c(=O)c2c(nc(SCc3ccccc3)n2Cc2ccc(Cl)cc2)n(C)c1=O	-273	10	-15	4	-4	8.9*
CC1CC(=O)NN=C1c1ccc(N(C)C)c([N+](=O)[O-])c1 (centres undefined)	4	78*	-43	94*	-88	0
COc1ccccc1NC(=S)NNC(=S)Nc1ccc(OC(F)F)cc1	.	-1	-4	4	11	0
CCOc1ccc(OCC)c(NC(=O)CN2CCN(c3cc(C)ccc3C)CC2)c1	0	0	-13	-1	-20	8.7*
COc1ccc(C(=O)NC(=S)Nc2cccc(NC(=O)c3ccco3)c2)cc1[N+](=O)[O-]	.	11	-13	0	-3	2
CC1CCCC(C)N1C(=C(Cl)Cl)C(=C1SCCS1)[N+](=O)[O-] (centres undefined)	.	-3	5	.	14	8.8*
Cc1ccc(-c2c(C(=O)Nc3ccccc3C)c(C)[nH]c(=S)c2C#N)o1	.	9	-16	.	8	8.5*
CN(C)S(=O)(=O)c1ccc(NC(=O)N2CCN(c3cccc(C(F)(F)F)c3)CC2)cc1	43	-2	24	-1	23	1
Cc1ccc(C(C(=O)NC2CCCC2)N(Cc2ccc3c(c2)OCO3)C(=O)c2snc(C(N)=O)c2N)cc1 (centres undefined)	.	.	6	.	-7	.
O=C(CSc1nnc(-c2ccc(Cl)cc2)n1Cc1ccco1)NCc1ccc2c(c1)OCO2	-80	42*	-18	41*	-24	2
CCOC(=O)c1c(Nc2ccc(Cl)cc2)sc(/C=C2\C=Nc3ccccc32)c1O	-50	-2	-6	0	-2	9.3*
O=C(c1ccccc1)c1coc2ccc(O)c(CN3CCOCC3)c12	-8	2	-10	6	-30	2
N#C/C(=C\C1=C(N2CCOCC2)C(=C\c2ccc(Cl)cc2)/CC1)C(=O)Nc1ccccc1F	i	-1	-12	-1	8	4
O=C(CSc1cccc2cccnc12)OCC(=O)c1ccccc1	29	6	-13	5	6	2
COC(=O)c1c(NC(=O)CN2CCC3(O)CCCCC3C2c2cc(OC)ccc2OC)sc(C)c1C (centres undefined)	64*	5	6	2	-28	1
CC(C)CCNC(=O)C(c1ccco1)N(Cc1cccs1)C(=O)Cn1nnc2ccccc21 (centres undefined)	.	24*	-19	14	-26	-1
CCOc1ccc(NC(=O)CSc2ccccc2N)cc1	.	0	1	.	6	2
Cc1cccc(NC2=C/C(=N/S(=O)(=O)c3cccs3)c3ccccc3C2=O)c1	8	-3	-13	-9	-30	6
O=[N+]([O-])c1ccccc1N/N=C\c1ccccc1Cl	.	1	-2	2	-7	1
Oc1ccc(-c2[nH]nc(-c3ccccc3)c2-c2nc3ccccc3[nH]2)cc1	-26	13	-35	6	-1	0
COc1ccc(C(=O)Nc2ccc3c4c(cccc24)CC3)cc1	100*	7	10	2	9	3
O=C(O)CCCC(=O)Nc1cccc(C(=O)Nc2ccccc2C(=O)O)c1	.	-1	5	.	8	0
O=C(Cn1nnc(-c2cccc(C(F)(F)F)c2)n1)NC(=O)NCc1ccco1	-28	14	-23	21*	-37	3
SMILES	Insulin prom inh	NPY-Y1 antag	NPY-Y2 PAM-ag	NPY Y2 blocker	NPY1 pot ag	RAM inhibit
CCOC(=O)c1c(C)n(C)c2cc(Br)c(OC)cc12	.	8	-9	.	-14	2
COc1ccc(SCC(=O)c2cc(C)c(OC(=S)N(C)C)c(C)c2)cc1	.	7	-12	-2	-22	8
Cc1ccc(NC2=C(Cl)C(=O)OC2NC(=O)c2ccccc2)cc1 (centres undefined)	-13	-4	1	2	5	9.3*
C#CCNC(=O)C1=C[C@H](C2CC2)C[C@H](OCCCCO)O1	.	0	-1	.	22	1
N#C/C(=C\c1ccc(Cl)cc1)c1nc(-c2ccco2)cs1	.	-2	-9	6	-8	8
CCN(CC)CCN1C(=O)C(=O)/C(=C(/O)c2ccc3c(c2)CC(C)O3)C1c1ccc(OC)cc1 (centres undefined)	.	.	-11	.	4	.
Cc1ccc(-c2nn(CC(N)=O)c(=O)c3ccccc23)cc1S(=O)(=O)N(C)C	8	6	6	0	-6	-1
Cc1ccc(/C=N/Nc2ccc3c(C(F)(F)F)cc(C(F)(F)F)nc3n2)cc1	71*	-2	-4	1	17	3
CC(C)(C)NCC(O)COCc1ccc(Cl)cc1 (centres undefined)	-10	-5	68*	0	73*	0
O=C(/C=C/c1ccccc1)NC(NC(=S)Nc1cccc(Cl)c1)C(Cl)(Cl)Cl (centres undefined)	23	-3	9	-3	-9	8.9*
COC(=O)c1cc(-c2ccc(NC(C)=O)cc2)nc2ccccc12	.	1	6	.	-2	1
NC(=O)CSC1=Nc2ccccc2C2=NC(c3ccccc3)C(=O)N12 (centres undefined)	79*	-2	-2	.	1	0
Cc1ccc(NC(=O)C2CC(=O)n3c(nc4ccccc43)N2)cc1Cl (centres undefined)	73*	-7	-12	.	-9	4
CCOC(=O)c1c(/N=C/c2cc(OC)cc([N+](=O)[O-])c2O)sc(C)c1C	48	15	6	2	-13	9.5*
N#C/C(=C\c1coc2ccc(O)cc2c1=O)C(=O)Nc1nc2ccccc2s1	.	.	23	.	39	.
O=[N+]([O-])c1cc(S(=O)(=O)N2CCCC2)ccc1NCCc1ccccc1	-32	-4	1	0	5	9.7*
Cc1noc(C)c1C(=O)Nc1nc(C23CC4CC(CC(C4)C2)C3)cs1	-238	-11	72*	0	45*	2
CO/N=C/C(=N\Nc1ccc(C)cc1)C(=O)c1ccc(OC)cc1	0	0	3	1	12	10*
Cc1ccc(S(=O)(=O)N2CCCC2)cc1[N+](=O)[O-]	-3	0	7	1	15	1
COc1ccc(-c2[nH]ncc2-c2ccc3c(c2)OCCO3)c(O)c1	47	3	-1	13	1	10*
COc1ccc(-c2cc(C(F)(F)F)nc(SCC(=O)Nc3cc(C)on3)n2)cc1OC	38	7	9	22*	-3	8.7*
COc1ccc(C2C=C(c3ccc(Br)s3)Nc3ncnn32)cc1OC (centres undefined)	.	-1	9	-2	-1	8.4*

Screening results: PubChem, several laboratories
